Compounds with a hit are over-represented: about 0.38% of the library has one in this group of screens.
GSK3A inh: blockers of GSK3A enzyme activity – biochemical, luminescence, cell-free homogeneous, HTS, primary screen. Glycogen synthase kinase-3 alpha (Homo sapiens), P49840. GSK-3 alpha kinase, ADP-Glo luminescence, 60 min. inhibition, % at 10 µM. 0.1% of 320,000 active. AID 2650, 2010;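 active = more than half of replicates show inhibition above 20%; inconclusive = some but at most half of replicates above 20% inhibition; inactive = no replicate shows inhibition above 20%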;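 also: GST-tagged GSK-3 alpha with peptide substrate and 25 µM ATP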
proCasp7 act: procaspase-7 activators, primary screen, counter-screen for procaspase-3 activator project, biochemical, absorbance, HTS, human; 0.093% of 330,000 active; Caspase-7 (Homo sapiens), P55210; activation, % at 8.5 µM; recombinant procaspase-7, Ac-DEVD-pNA absorbance 405 nm; D23A/D198A/D206A triple mutant, cannot self-cleave; scale: DMSO 0, 5 µM enzyme 100; AID 463210, 2010;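 active = percent activation above the screen-wide mean plus 3 SD, cut at about 25% in these data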
Target sequence (P55210 whole entry D23A/D198A/D206A): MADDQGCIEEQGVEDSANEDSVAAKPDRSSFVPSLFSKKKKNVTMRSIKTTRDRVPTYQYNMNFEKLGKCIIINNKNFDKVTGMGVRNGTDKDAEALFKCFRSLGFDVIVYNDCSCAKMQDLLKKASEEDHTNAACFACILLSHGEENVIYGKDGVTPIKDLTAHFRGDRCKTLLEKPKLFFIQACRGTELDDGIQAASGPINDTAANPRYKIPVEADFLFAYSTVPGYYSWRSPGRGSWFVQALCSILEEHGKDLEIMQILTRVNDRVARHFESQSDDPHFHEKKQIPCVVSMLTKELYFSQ
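System: Procaspase-7 triple mutant (PC-7 D3A); measure: % activation from two-timepoint absorbance difference, scaled to controls; times: 1 h compound preincubation, 2 h substrate cleavage, 25 °C; also added: Ac-DEVD-pNA substrate, 400 µM as added; measured by: Epi-absorbance of released pNA at 405 nm, two timepoints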
proCasp3 act: activators of human procaspase-3 D3A mutant, primary screen, biochemical, absorbance, PC-3 D3A mutant, single concentration; 0.11% of 330,000 active; recombinant procaspase-3 D3A, Ac-DEVD-pNA absorbance 405 nm; activation, % at 8.5 µM; Caspase-3 (Homo sapiens), P42574;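 active = activation above the mean of all tested compounds plus 3 SD, cut at about 21% in these data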
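material = Procaspase-3 D3A mutant | probe or stimulus = Ac-DEVD-pNA | compound = single dose, 8.5 µM nominal compound, 0.8% DMSO | timing = 1 h preincubation, 2 h reaction | measured by = 405 nm absorbance of p-nitroaniline, reads at 0 and 120 min | benchmarks = DMSO-only low control, 5 µM PC-3 D3A high control | repeats = singlicate, each compound tested once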
GSK3beta inhib: human GSK3beta kinase inhibitors, primary screen, biochemical, cell-free homogeneous, HTS; 0.038% of 300,000 active; GST-GSK3beta kinase, ADP-Glo luminescence, 60 min; hits give low values; activity score (negative = inhibition), % at 10 µM;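 active = more than half of replicate wells score below -50%, meaning over 50% inhibition versus plate controls; inconclusive = some replicates but at most half score below -50%; inactive = no replicate scores below -50%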
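Assay system: GST-fused GSK3beta enzyme, cell-free / Medium: Tris pH 7.5 buffer with MgCl2, DTT, BSA, heparin / Also added: peptide substrate plus 25 µM ATP (final) / Compound: 10 µM single point / Timing: kinase reaction with compound 60 min at room temperature / Detection: ADP-Glo luminescence / Benchmarks: DMSO neutral wells and GW8510 at 20 µM as positive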
STK33 inh: inhibitors of purified STK33 kinase, primary screen, biochemical, ADP-Glo luminescence, homogeneous, cell-free | Serine/threonine-protein kinase 33 (Homo sapiens), Q9BYT3 | MBP phosphorylation | inhibition, % at 10 µM | 0.073% of 320,000 active | AID 2661, 2010;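 active = inhibition at or above 25%, using the most active replicate where run in duplicate; inactive = inhibition below 25%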
A1 inh: caspase 3/7 activation in MEF A1-2A-BIM cells, primary screen, A1 inhibitor project, cell-based, luminescence, HTS. Caspase-Glo 3/7 luminescence, 3 h; percent of clofoctol response, vehicle zero. caspase activation, % (no concentration beside the values). 0.066% of 330,000 active;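 active = over half of replicate activation scores above 10%, or exactly half above 10 with the replicate mean above 10; inconclusive = replicate mean below 10 yet half the replicates above 10; inactive = over half of replicates below 10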
A number is an active result.

For COc1cc(/C=N/N=C2/C(=O)Nc3ccccc32)ccc1O the results were GSK3A inh inactive, proCasp7 act inactive, proCasp3 act inactive, GSK3beta inhib inactive, STK33 inh 38 and A1 inh inactive.
S=C(Nc1cccnc1)Nc1cccc2cnccc12 was read as GSK3A inh 59, proCasp7 act inactive, proCasp3 act inactive, GSK3beta inhib inactive, STK33 inh 27 and A1 inh inactive.
Screening COC(=O)c1ccccc1NC(=O)N1CCN(C/C=C/c2ccccc2)CC1 returned GSK3A inh inactive, proCasp7 act inactive, proCasp3 act inactive, GSK3beta inhib inactive, STK33 inh 32 and A1 inh inactive.
O=C1CC(c2ccc(O)c(O)c2)Oc2c1ccc(O)c2O (centres undefined) was read as GSK3A inh inactive, proCasp7 act inactive, proCasp3 act inactive, STK33 inh inactive and A1 inh inactive.
For CCOC(=O)C1CCCCN1C(=O)CCc1nnc(-c2ccc3c(c2)OCO3)o1 (centres undefined) the results were GSK3A inh inactive, proCasp7 act inactive, proCasp3 act inactive, GSK3beta inhib inactive, STK33 inh inactive and A1 inh inactive.
`O=C(CSc1ccccc1)Nc1ccc2c(c1)C(=O)NC2=O` gave GSK3A inh 60, proCasp7 act inactive, proCasp3 act inactive, GSK3beta inhib inactive, STK33 inh inactive and A1 inh inactive.
`O=[N+]([O-])c1ccc(N2N=C(c3ccco3)CC2c2ccccc2)cc1` (centres undefined) gave GSK3A inh inactive, proCasp7 act inactive, proCasp3 act inactive, GSK3beta inhib inactive, STK33 inh inactive and A1 inh inactive.
`Cc1ccnc2nc(C(=O)OCCOc3ccc(F)cc3)nn12` gave GSK3A inh inactive, proCasp7 act inactive, proCasp3 act inactive, GSK3beta inhib inactive, STK33 inh inactive and A1 inh inactive.
Screening COc1ccc(-c2cc(-c3ccccc3)nc(N3CCCC3)n2)cc1OC returned GSK3A inh inactive, proCasp7 act 27, proCasp3 act inactive, GSK3beta inhib inactive, STK33 inh inactive and A1 inh inactive.
For COc1ccc(-n2c(C)c([N+](=O)[O-])c3ccc(O)c(CN4CCCCC4)c32)cc1 the results were GSK3A inh 51, proCasp7 act inactive, proCasp3 act inactive, GSK3beta inhib inactive, STK33 inh inactive and A1 inh inactive.
Screening Nc1nc(NCCO)nc(N2CCCCCC2)c1[N+](=O)[O-] returned GSK3A inh 54, proCasp7 act inactive, proCasp3 act inactive, GSK3beta inhib inactive, STK33 inh inactive and A1 inh inactive.
Screening COc1cc(C)c2c(c1C=O)Oc1c(c(C)c(O)c3c1C(O)OC3=O)OC2=O (centres undefined) returned GSK3A inh inactive, proCasp7 act inactive, proCasp3 act inactive, GSK3beta inhib inactive, STK33 inh 44 and A1 inh inactive.
`CCOc1cc(N2CCOCC2)c(OCC)cc1NC(=O)CN1C(=O)NC2(CCCCC2)C1=O` gave GSK3A inh inactive, proCasp7 act inactive, proCasp3 act inactive, STK33 inh inactive and A1 inh inactive.
For CCn1c(C)nc2cc(-c3nc4n(n3)Cc3ccccc3-4)ccc21 the results were GSK3A inh 51, proCasp7 act inactive, proCasp3 act inactive, GSK3beta inhib inactive, STK33 inh 45 and A1 inh inactive.
For CC(C)C(=O)Nc1cccc(-c2cnc3ccccc3n2)c1 the results were GSK3A inh inactive, proCasp7 act inactive, proCasp3 act inactive, GSK3beta inhib inactive, STK33 inh inactive and A1 inh inactive.

Screening data as filed in PubChem.
